Key:
[1] = folding enthalpy; higher = less favourable; fluorescence melt of hairpins on a sequencing array, two-state fit; conditions: sodium 0.088 M
Summary of the method: (§1)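 Melting temperature and folding enthalpy were obtained by bootstrapped two-state fitting. Fits used Cy3 fluorescence of library hairpins with annealed Cy3 and quencher oligos on a sequenced MiSeq flow cell, imaged in 50 mM Na-HEPES pH 8.0, 25 mM NaCl in 2.5 °C steps up to 60 °C and normalised to pre-quench Cy3 and control constructs. Four replicates were combined by inverse-variance weighting, and fitted temperatures were raised by 9.35 °C to match UV melts.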

[2] = melting temperature; fluorescence melt of hairpins on a sequencing array, two-state fit, raised by 9.35 °C to match UV melts; conditions: sodium 0.088 M
Summary of the method: as §1

Row | Sequence | folding enthalpy [1] | Tm [2]
1 | GGATCGAAAGATCC (((((....))))) | -29.6 kcal/mol | 65.3 °C
2 | GGATCGCGAAAGCGTCC (((.(((....)))))) | -22.7 kcal/mol | 52.6 °C
3 | GGATCGGCGAAAGCCTCC (((..(((....)))))) | -11.1 kcal/mol | 28.4 °C
4 | GGATCTGGAAACAGATCC (((((((....))))))) | -47.9 kcal/mol | 62.4 °C
5 | GGATCTGGAAACAGATTC (.(((((....))))).) | -28.9 kcal/mol | 46.2 °C
6 | GGATGCGAAAGCAAGTCC ((((((....)))..))) | -13.7 kcal/mol | 35.5 °C
7 | GGATGCGAAAGCAATCC ((((((....))).))) | -27.8 kcal/mol | 57.9 °C
8 | GGATGCGCGAAAGCGTCC (((..(((....)))))) | -12.3 kcal/mol | 41 °C
9 | GGATGGCGAAAGCCGTCC (((.(((....))).))) | -28.8 kcal/mol | 68.8 °C
10 | GGATGGGGAAACCCACCC ((.((((....)))).)) | -24.1 kcal/mol | 45.1 °C
11 | GGATGGGGAAACTCGTCC (((.(.(....).).))) | -25.2 kcal/mol | 38.5 °C
12 | GGATGTACGAAAGTATCC (((..(((....)))))) | -20.2 kcal/mol | 37.9 °C
13 | GGATGTCGAAAGACCTCC (((.(((....))).))) | -29 kcal/mol | 46.5 °C
14 | GGATGTGGAAACACGTTC (.(.(((....))).).) | -21.3 kcal/mol | 35.8 °C
15 | GGATGTGGAAACGCATCC (((((.(....).))))) | -41.4 kcal/mol | 52.2 °C
16 | GGATGTGGAAACGTATCC ((((..(....)..)))) | -22.3 kcal/mol | 35.1 °C
17 | GGATTAACGAAAGTTTCC (((..(((....)))))) | -19.4 kcal/mol | 28.2 °C
18 | GGATTACGAAAGTATCC (((.(((....)))))) | -22.2 kcal/mol | 42.3 °C
19 | GGATTAGGAAACCAATCC (((((.(....).))))) | -34 kcal/mol | 34.4 °C
20 | GGATTAGGAAACTAATCC (((((((....))))))) | -40.5 kcal/mol | 55 °C
21 | GGATTCACGAAAGTGTCC (((..(((....)))))) | -12.5 kcal/mol | 29.8 °C
22 | GGATTCCGAAAGGATCC (((.(((....)))))) | -29.1 kcal/mol | 49.6 °C
23 | GGATTCGAAAGAAAATCC ((((((....)))..))) | -21.4 kcal/mol | 29.9 °C

Row | Sequence | folding enthalpy [1] | Tm [2]
24 | GGATTCGGAAACGGATTC (.((.((....)).)).) | -16.7 kcal/mol | 32.3 °C
25 | GGATTGCGAAAGCAGTCC (((.(((....))).))) | -38.5 kcal/mol | 60.2 °C
26 | GGATTGGGAAACCAATTC (.(((((....))))).) | -28 kcal/mol | 44.2 °C
27 | GGATTGGGAAACTAATCC (((((.(....).))))) | -33.9 kcal/mol | 43.5 °C
28 | GGATTGGGAAACTAGTCC (((.(.(....).).))) | -23.6 kcal/mol | 27.3 °C
29 | GGATTGGGAAACTGATCC ((((..(....)..)))) | -28.1 kcal/mol | 34.4 °C
30 | GGATTTCGAAAGAAGTCC (((.(((....))).))) | -36.2 kcal/mol | 49.3 °C
31 | GGCAAAGGAAACTTCGCC (((.(((....))).))) | -29.7 kcal/mol | 41 °C
32 | GGCAAATCGAAAGATGCC (((..(((....)))))) | -29.8 kcal/mol | 47.6 °C
33 | GGCAACCGAAAGGTCGCC (((.(((....))).))) | -37.3 kcal/mol | 58.9 °C
34 | GGCAACGAAAGTTAGGCC ((((((....)))..))) | -28.3 kcal/mol | 46.2 °C
35 | GGCAACGAAAGTTGGGCC ((((((....)))..))) | -16.9 kcal/mol | 44.6 °C
36 | GGCAACGAAAGTTTGGCC ((((((....)))..))) | -27.3 kcal/mol | 46.4 °C
37 | GGCAACGAAAGTTTTGCC ((((((....)))..))) | -26 kcal/mol | 44.9 °C
38 | GGCAAGAAATTGCC (((((....))))) | -33.2 kcal/mol | 53 °C
39 | GGCAAGCGAAAGCTCGCC (((.(((....))).))) | -22.9 kcal/mol | 59.7 °C
40 | GGCAAGGAAACTTGCC ((((((....)))))) | -37 kcal/mol | 64.7 °C
41 | GGCAAGGGAAACCTCGCC (((.(((....))).))) | -32 kcal/mol | 47.1 °C
42 | GGCAAGGGAAACCTTACC ((.((((....)))).)) | -29.2 kcal/mol | 37.4 °C
43 | GGCAAGGGAAACCTTGCC (((((((....))))))) | -33.1 kcal/mol | 67.8 °C
44 | GGCAATACGAAAGTAGCC (((..(((....)))))) | -17.9 kcal/mol | 44.4 °C
45 | GGCACACGAAAGTGGCC (((.(((....)))))) | -23.2 kcal/mol | 62.2 °C
46 | GGCACAGGAAACCGTGCC (((((.(....).))))) | -43.9 kcal/mol | 56.8 °C
